Screening data from PubChem BioAssay.
Sampled rows, rich in hits. Any-hit rate of the full collection: about 2%.
XiGFP reactiv: activators of inactive X chromosome reactivation, primary screen, imaging, XiGFP fibroblasts, GFP high-content imaging, set 2 | XiGFP mouse fibroblasts, % GFP-positive cells imaging, 3 d; cells co-treated with 5-aza-dC sensitizer; scaled so ellipticine positive control = 100% | activation, % at 7.58 µM | actives 0.055% (n = 360,000) | AID 743238, 2013;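 active means mean normalized replicate activation at least 10% and every replicate at or above 10%; inconclusive means only one of the two criteria met; inactive means mean below 10% and not all replicates reach 10%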;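 further: 0% = median of on-plate neutral control wells and 100% = ellipticine 6 µM median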
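System: 68-5-11 XiGFP fibroblast line; Timing: 3 days compound exposure; Compound dosing: one concentration, pinned; Benchmarks: positive control ellipticine, 6 µM final; Buffer or medium: DMEM containing 5-aza-dC.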
FN deposit inh: inhibitors of fibronectin matrix deposition, primary screen, AH1F cells, Alexa488-fibronectin fluorescence, plate reader. inhibition, % at 12.6 µM. actives 0.086% (n = 350,000). AH1F fibroblasts, overnight;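 active means mean inhibition across replicates of 30% or more, regardless of how many single replicates reach that level; inconclusive means mean under 30% yet at least half of replicates reach 30%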;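 further: positive control wells lacked labelled fibronectin entirely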
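Measured by – fluorescence 485/525 nm · System – AH1F fibroblast monolayer, labelled fibronectin deposition · Amount – 10000 cells per well · Buffer or medium – serum-reduced DMEM (2% serum) · Doses – single dose, pinned · Also added – fluorescent fibronectin at 24 nM final · Schedule – 1 h cell attachment, overnight exposure to compound and label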
CASP6 VEID inh: human caspase-6 inhibitors, primary screen, biochemical, VEID-R110 fluorescence, single point, set 2; purified caspase-6, Z-VEID-R110 cleavage fluorescence; AID 686996, 2013; actives 0.53% (n = 350,000); inhibition, % at 12.5 µM;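 active means mean inhibition across replicates at least about 35%, with every replicate also reaching that limit, limit read from the data; inconclusive means only one of the two criteria met; inactive means neither criterion met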;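 further: 0% = median of neutral control wells and 100% = no fluorescence left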
Target sequence (P55212 24-179 limits assumed): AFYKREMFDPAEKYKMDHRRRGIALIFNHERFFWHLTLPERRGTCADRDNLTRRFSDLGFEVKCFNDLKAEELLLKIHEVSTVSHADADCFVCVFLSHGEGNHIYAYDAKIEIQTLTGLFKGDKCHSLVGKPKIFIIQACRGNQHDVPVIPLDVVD
Target sequence (P55212 194-293 limits assumed): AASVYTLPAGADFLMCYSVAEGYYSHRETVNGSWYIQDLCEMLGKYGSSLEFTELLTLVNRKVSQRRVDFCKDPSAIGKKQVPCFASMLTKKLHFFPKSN
CaV13 FRET inh: Primary screen for inhibitors of IQ motif and Ca2+-dependent inactivation inhibitor domain binding in CACNA1D, Förster resonance energy transfer in living cells, …; HEK cells, CFP/YFP FRET ICDI-IQ, plate reader, 10 min; percent FRET-ratio fall versus neutral wells; inhibition, % at 12.3 µM; actives 0.098% (n = 340,000);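 active means mean replicate inhibition of at least 30% and at least 1% of replicates passing that level; inconclusive means only one of the two criteria is met; inactive means neither criterion is met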;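 further: 0% = median of the neutral control wells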
DENV2 CPE rescue: inhibitors of DENV2 cytopathic effect, primary screen, cell-based, plate reader, single concentration; DENV2-infected cells, cytopathic effect rescue; actives 1.7% (n = 350,000); AID 651640, 2012; CPE inhibition, % at 9.99 µM; in the data active means CPE inhibition above about 20%, passing the limit was not always enough; inconclusive means no clear call, values can overlap the other calls; tested in BHK-21 cells;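 further: 0% = median of neutral control wells and 100% = median of positive control wells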
Active calls of the source: *; ! = not confirmed by another sample.

`O=C1NC[C@@H](CCCCN2CCN(Cc3ccccc3)C(=O)C2=O)N(CC2CCCCC2)C1=O` gave XiGFP reactiv 1.4, FN deposit inh -7.4, CASP6 VEID inh 9.7, CaV13 FRET inh -4.2 and DENV2 CPE rescue -6.1.
COc1ccc(S(=O)(=O)N(C)C[C@@H]2OCc3cnnn3CCCC(=O)N([C@@H](C)CO)C[C@H]2C)cc1 was read as XiGFP reactiv 0.0, FN deposit inh 5.7, CASP6 VEID inh 0.7, CaV13 FRET inh -7.6 and DENV2 CPE rescue 27.9*!.
`C[C@@H]1CN([C@@H](C)CO)C(=O)Cc2cc(NC(=O)CCCN(C)C)ccc2O[C@H]1CN(C)S(=O)(=O)c1cccs1` gave XiGFP reactiv 0.2 and DENV2 CPE rescue inconclusive.
COc1ccccc1NC(=O)N1C[C@H]2[C@@H](c3ccccc31)[C@@H](CO)N2C(=O)c1ccccc1 was read as XiGFP reactiv 0.0.
NC(=O)C1CCN(c2nc(-c3ccccc3F)cs2)CC1 was read as XiGFP reactiv 0.1, FN deposit inh 4.1, CaV13 FRET inh -4.5 and DENV2 CPE rescue 1.5.
`Cc1cccn2c(=O)c3cc(C(N)=S)c(=N)n(CCCN4CCOCC4)c3nc12` gave XiGFP reactiv 0.0, FN deposit inh -3.0, CASP6 VEID inh -16.3, CaV13 FRET inh active and DENV2 CPE rescue 6.9.
For C[C@H]1CN([C@@H](C)CO)C(=O)c2cc(NC(=O)Nc3cccc4ccccc34)ccc2O[C@H]1CN(C)C(=O)Nc1ccc(C(F)(F)F)cc1 the results were XiGFP reactiv 0.1, CASP6 VEID inh -3.3 and DENV2 CPE rescue -6.4.
CCc1ccc(NC(=O)C(C)Sc2nc(-c3ccco3)c(C#N)c(=O)[nH]2)cc1 (stereo not drawn) was read as XiGFP reactiv 0.4, FN deposit inh -8.9, CASP6 VEID inh 46.0*, CaV13 FRET inh -4.5 and DENV2 CPE rescue 1.8.
CCOC(=O)C1=C(COC(=O)c2ccc([N+](=O)[O-])s2)NC(=O)NC1C (stereo not drawn) was read as XiGFP reactiv -0.5, FN deposit inh -12.0, CASP6 VEID inh 89.4*, CaV13 FRET inh -4.4 and DENV2 CPE rescue -1.6.
`COc1ccc2c3c([nH]c2c1)[C@@H](CO)N(C(=O)c1ccccn1)CC31CN(C(=O)C2CCC2)C1` gave XiGFP reactiv 0.0, FN deposit inh -0.4, CASP6 VEID inh -0.6 and DENV2 CPE rescue -6.3.
For COc1ccc(-c2sc(Nc3ccccc3)n[n+]2-c2ccc(F)cc2)c(OC)c1OC the results were XiGFP reactiv 0.0, FN deposit inh -8.2, CASP6 VEID inh 0.8, CaV13 FRET inh -3.8 and DENV2 CPE rescue 136.5*.
For Cc1noc(C)c1NC(=O)Nc1ccc2c(c1)C(=O)N([C@@H](C)CO)C[C@@H](C)[C@H](CN(C)C(=O)NC1CCCCC1)OCCCC[C@H](C)O2 the results were XiGFP reactiv -1.1, CASP6 VEID inh -2.2 and DENV2 CPE rescue 10.7.
CN1C(=O)c2cc(NC(=O)C3CCCC3)ccc2OC[C@H]2O[C@@H](CC(=O)NCC3CC3)CC[C@@H]21 was read as XiGFP reactiv 0.0, FN deposit inh 5.1, CASP6 VEID inh 2.9 and DENV2 CPE rescue 32.4*.
For CC(C)C(=O)Nc1ccc2c(c1)C(=O)N(C)[C@H]1CC[C@@H](CC(=O)NCc3ccccc3)O[C@@H]1CO2 the results were XiGFP reactiv 0.0, FN deposit inh 3.7, CASP6 VEID inh -1.5 and DENV2 CPE rescue 31.8*.
`CO[C@H]1CN(C)C(=O)c2ccc(NC(=O)c3ccccc3F)cc2OC[C@@H](C)N(C(=O)c2ccccc2F)C[C@H]1C` gave XiGFP reactiv 0.1, FN deposit inh 6.2 and DENV2 CPE rescue -1.8.
`CCOC(=O)c1sc(-c2ccc(Br)cc2)cc1N` gave CASP6 VEID inh -1.5, CaV13 FRET inh -7.9 and DENV2 CPE rescue 3.9.
`COc1ccc2c3c([nH]c2c1)[C@H](CO)N(C(=O)c1cnccn1)CC31CCN(S(C)(=O)=O)CC1` gave XiGFP reactiv 0.3, CASP6 VEID inh -1.7 and DENV2 CPE rescue 68.2*.
